Compound activity from PubChem BioAssay.
TAAR1 agonist – human TAAR1 agonism | Q96RJ0 | CHO RD-HGA16 TAAR1, Fluo-8 calcium fluorescence; vehicle wells 0%, saturating PEA agonist 100% | activation, % at 3 µM | 360,000 tested, 0.99% active | AID 624467;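 active = activation above the mean activation of all test compounds in the run plus 3 SD, cut at about 38% in these data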
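Test system: RD-HGA16 (CHO) cells co-expressing Gα16 and hTAAR1 | Doses: Single dose, 3 µM | Schedule: 17-24 h seeding, 75 min 37 °C dye, 30 min RT | Evaluation: % activation from peak over basal fluorescence ratio, DMSO-to-PEA scaled | Technique: Kinetic Fluo-8 calcium fluorescence | Benchmarks: Low control DMSO, high control PEA (EC100)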
OX1R antag-1 – blocks the human orexin 1 receptor | CHO/OX1R cells, Fluo-8 calcium fluorescence, orexin A | inhibition, % at 5 µM | 330,000 tested, 0.43% active | AID 434989;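 active = inhibition above its plate's threshold, mean inhibition of all tested compounds on the plate plus 3 SD, cut at about 37% in these data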;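 note: 0% = orexin A challenge wells and 100% = SB-334867-A antagonist wells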
CHO parental Ca – counter-screen: ATP calcium response change in parental CHO cells. parental CHO-K1, ATP-induced calcium, Fluo-8 fluorescence. 330,000 tested, 0.63% active. inhibition, % at 5.6 µM;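 active = inhibition above that plate's mean sample inhibition plus 3 SD, cut at about 26% in these data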;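 note: 0% = ATP-challenged DMSO wells and 100% = DMSO wells without ATP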
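Measured by: calcium-sensitive Fluo-8 fluorescence / Test system: CHO parental line / Controls: ATP-challenged DMSO wells low, unchallenged DMSO wells high / Measure: % inhibition / Compound: single nominal dose of 5.6 µM per compound / Replicates: single well per compound, no replicates / Reagent: ATP as calcium-mobilizing challenge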
OX1R antag-2 – blocks the human orexin 1 receptor | inhibition, % at 6.6 µM | O43613 | OX1R-expressing cells, FRET antagonist read-out | AID 485270 | 330,000 tested, 1.8% active; in the data active = inhibition mostly above about 38%, no sharp cut-off; inactive = mostly below about 40%;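 note: 0% = agonist challenge alone and 100% = reference antagonist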
TAAR1 antagonist – human TAAR1 antagonism; Q96RJ0; CHO RD-HGA16 TAAR1, Fluo-8 calcium fluorescence, antagonist; inhibition, % at 3 µM; 360,000 tested, 1.5% active;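 active = inhibition above a per-plate cutoff, the mean inhibition of test compounds on that plate plus 3 SD, cut at about 49% in these data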;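 note: 0% = DMSO plus EC80 beta-PEA response and 100% = DMSO alone without agonist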
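Test system: hTAAR1-expressing CHO RD-HGA16 cells, Gα16-coupled; Probe or stimulus: EC80 β-phenethylamine stimulus; Compound dosing: single nominal final test compound concentration of 3 µM; Timing: 140 s kinetic read after compound, 140 s after agonist; Signal: Fluo-8 calcium-sensitive fluorescence; Measure: % inhibition of agonist calcium response; Controls: DMSO and EC80 PEA controls.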
GPR7 antagonist – human neuropeptides B/W receptor 1 antagonism; GPR7-expressing cells, fluorescence antagonist assay; inhibition, % at 4.4 µM; 290,000 tested, 1.1% active; AID 1861; in the data active = inhibition above about 16%, passing the limit was not always enough;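 note: cells stimulated with the agonist NPW; 0% = agonist with vehicle and 100% = vehicle without agonist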
Target sequence (P48145 whole entry, looked up): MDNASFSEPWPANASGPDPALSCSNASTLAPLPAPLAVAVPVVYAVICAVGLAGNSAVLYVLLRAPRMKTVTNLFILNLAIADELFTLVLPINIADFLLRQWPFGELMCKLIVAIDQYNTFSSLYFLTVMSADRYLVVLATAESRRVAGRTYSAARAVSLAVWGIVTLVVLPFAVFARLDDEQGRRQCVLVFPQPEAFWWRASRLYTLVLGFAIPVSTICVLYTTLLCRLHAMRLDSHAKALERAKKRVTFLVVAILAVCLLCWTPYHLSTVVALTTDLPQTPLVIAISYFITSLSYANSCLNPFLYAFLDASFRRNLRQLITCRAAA
TAAR1 ag confirm – confirmation of human TAAR1 agonists | shares compounds with TAAR1 agonist | CHO RD-HGA16 TAAR1, Fluo-8 calcium fluorescence; scaled: DMSO 0%, maximal phenethylamine 100% | activation, % at 3 µM | 2,400 tested, 82% active;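 active = activation above a cutoff set at the run's mean compound activation plus 3 SD, cut at about 39% in these data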
Ga16 nonsel ag – counter-screen for TAAR1 agonists: nonselective agonists in parental cells | shares compounds with TAAR1 agonist | CHO-Ga16 parental, Fluo-8 calcium fluorescence; normalized to maximal ATP response, DMSO zero | activation, % at 3 µM | 2,400 tested, 50% active | AID 651787;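 active = activation above the run cutoff, the mean activation over all tested wells plus 3 SD, cut at about 12% in these data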;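 note: 0% = DMSO wells and 100% = maximal ATP response on the peak over basal ratio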
TAAR1 desens – TAAR1 response desensitization, agonist counter-screen. AID 651951. 2,400 tested, 46% active. inhibition, % at 3 µM. shares compounds with TAAR1 agonist. CHO RD-HGA16 hTAAR1, Fluo-8 calcium, beta-PEA response inhibition;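 active = inhibition above the run cutoff, the mean inhibition of all test compounds plus 3 SD, cut at about 49% in these data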;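 note: beta-PEA stimulus applied at its EC80; loss of beta-PEA calcium signal after compound pretreatment read as receptor desensitization; 0% = DMSO with beta-PEA at EC80 and 100% = DMSO alone without agonist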
Ga16 antag count – counter-screen for TAAR1 agonists: nonselective Ga16 antagonists; inhibition, % at 3 µM; shares compounds with TAAR1 agonist; CHO-Ga16 ATP-induced calcium, Fluo-8 fluorescence; 2,400 tested, 39% active;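 active = inhibition above the plate's mean compound inhibition plus 3 SD, computed per plate, cut at about 22% in these data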;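 note: 0% = EC80 ATP with DMSO and 100% = DMSO wells without ATP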
Starred values were filed as active, the others as inactive; . = not tested or not shown. A selection: hits, their analogues and other compounds. The true share with any hit is near 4.5%.

SMILES | TAAR1 agonist | OX1R antag-1 | CHO parental Ca | OX1R antag-2 | TAAR1 antagonist | GPR7 antagonist | TAAR1 ag confirm | Ga16 nonsel ag | TAAR1 desens | Ga16 antag count
COc1ccc(NC(=S)N2CCCC(c3nc4ccc(C)cc4[nH]3)C2)c(OC)c1 (stereo not drawn) | 98* | -38 | -19 | 12 | -4 | 14 | 0 | 1 | -4 | 2
COC(=O)[C@]12C[C@H](CC(=O)NCCC(C)C)C(=O)N(Cc3ccccc3)C1=C[C@H](C(C)C)O[C@@H]2C1CC1 | -1 | . | . | . | -17 | . | . | . | . | .
CCN(CC)c1ccc2cc(-c3nc(-c4ccc(OC)cc4)cs3)c(=O)oc2c1 | 451* | 106* | 97* | 26 | 105* | 13 | 355* | 606* | 89* | 96*
O=C(Nc1ccccc1)c1cccc(S(=O)(=O)NCc2ccco2)c1 | 5 | -24 | -6 | 9 | -7 | -8 | . | . | . | .
COc1ccc(C2=CCCC2)c(OC)c1 | 1 | . | . | . | -11 | . | . | . | . | .
Cc1ccc(-n2nnc3c(=O)n(CC(=O)NCc4ccccc4)cnc32)cc1 | 42* | -4 | 42* | 14 | -11 | -12 | 15 | 5 | -9 | 1
COc1ccc(CCNC2CC(=O)N(CCc3ccccc3)C2=O)cc1OC (stereo not drawn) | -1 | -33 | -15 | 7 | 8 | 0 | . | . | . | .
Cc1ccc(SCC(=O)Nc2ccc(N3CCN(C)CC3)c(F)c2)cc1 | 49* | -12 | -11 | 11 | 21 | 10 | 69* | 4 | 39 | 8
O=C1C(NS(=O)(=O)c2cccs2)=C(N2CCN(c3cccc(C(F)(F)F)c3)CC2)C(=O)c2ccccc21 | 4 | -35 | -2 | 46 | 12 | 0 | . | . | . | .
CCOC1=C2[C@@H](CN(S(=O)(=O)c3ccc(C)cc3)[C@H]2c2ccccc2F)[C@H]2C(=O)N(c3ccccc3)C(=O)[C@H]2C1 | 0 | . | . | . | 2 | . | . | . | . | .
COc1cccc(Nc2nc(NCCO)c3ccccc3n2)c1 | 50* | -9 | -17 | 25 | 34 | 9 | 80* | 2 | 60* | 2
Cn1c(=O)oc2cc(S(=O)(=O)CCC(=O)NCCc3ccccc3)ccc21 | 70* | -6 | -10 | 1 | 16 | 6 | 30 | 0 | 14 | 7
CC(NC(=O)c1cccc(S(=O)(=O)N2CCc3ccccc32)c1)c1ccco1 (stereo not drawn) | 5 | -3 | -14 | 9 | 15 | . | . | . | . | .
Cc1ccc(S(=O)(=O)N2CCCCC2)cc1NC(=O)COC(=O)C1(C)CC1(Cl)Cl (stereo not drawn) | 18 | 5 | -9 | -1 | 26 | . | . | . | . | .
Brc1ccc(C2C3=C(Nc4ncnn42)c2ccccc2OC3c2ccncc2)cc1 (stereo not drawn) | 43* | -29 | -25 | 9 | 19 | -8 | 12 | 6 | 3 | 13
Cc1ccc(CN2CC=CS2(=O)=O)cc1 | 1 | . | . | . | 4 | . | . | . | . | .
CC1CCN(CCCNC(=O)c2coc3nc4ccccc4nc23)CC1 | 11 | -14 | -13 | 46 | 5 | 2 | . | . | . | .
Cc1cccc(C)c1-n1nnnc1C(c1ccnc2ccccc12)N(C)Cc1ccccc1 (stereo not drawn) | 1 | . | . | . | 6 | . | . | . | . | .
O=C(CCCOc1ccccc1)NCCc1ccccc1 | . | 14 | -6 | 7 | . | 4 | . | 2 | . | 7
COc1ccc2sc(N(CCCN(C)C)C(=O)c3ccc(S(=O)(=O)N4CCCC4)cc3)nc2c1 | 12 | 1 | -11 | 10 | -33 | . | . | . | . | .
CCN(CCNCC(O)COc1ccccc1C(C)C)c1cccc(C)c1 (stereo not drawn) | 73* | -5 | 31* | -13 | 43 | 8 | 79* | 20* | 58* | 39*
